In ChEMBL document CHEMBL1131094, “Classical/nonclassical hybrid cannabinoids: southern aliphatic chain-functionalized C-6beta methyl, ethyl, and propyl analogues” (J Med Chem, 1998):

Assays:
[1] = target: Cannabinoid receptor 1 (Rattus norvegicus, UniProt P20272); experiment: Binding affinity to Cannabinoid receptor 1 from rat forebrain synaptosomal membranes was measured using [3H]CP-55940 as radioligand
How it was run: (§1)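 Filtration displacement assay: 40 µg membrane protein (rat forebrain synaptosomes for CB1, mouse spleen for CB2) incubated 1 h at 30 °C with 0.76 nM [3H]CP-55,940 and varied test concentrations. Nonspecific binding defined by 100 nM unlabeled CP-55,940. Specific binding normalized 0–100%, IC50 fitted with a four-variable equation (max 100, min 0), mean of ≥3 experiments in duplicate, then converted to Ki.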

[2] = target: Cannabinoid receptor 2 (Mus musculus, UniProt P47936); experiment: Binding affinity to Cannabinoid receptor 2 from mouse spleen was measured using [3H]CP-55940 as radioligand; assay type: tissue-based; how it was run: as §1
Sequence of Cannabinoid receptor 2 (P47936 whole entry): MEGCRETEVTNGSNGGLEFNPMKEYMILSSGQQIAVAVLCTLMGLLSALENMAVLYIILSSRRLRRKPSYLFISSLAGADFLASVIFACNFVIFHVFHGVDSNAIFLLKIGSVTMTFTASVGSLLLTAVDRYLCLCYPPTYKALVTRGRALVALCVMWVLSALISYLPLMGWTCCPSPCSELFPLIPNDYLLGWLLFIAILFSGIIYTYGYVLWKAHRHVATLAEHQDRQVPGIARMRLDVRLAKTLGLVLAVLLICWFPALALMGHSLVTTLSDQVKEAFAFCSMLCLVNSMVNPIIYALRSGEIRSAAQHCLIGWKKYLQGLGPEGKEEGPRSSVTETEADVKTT

Sequence of Cannabinoid receptor 1 (P20272 whole entry): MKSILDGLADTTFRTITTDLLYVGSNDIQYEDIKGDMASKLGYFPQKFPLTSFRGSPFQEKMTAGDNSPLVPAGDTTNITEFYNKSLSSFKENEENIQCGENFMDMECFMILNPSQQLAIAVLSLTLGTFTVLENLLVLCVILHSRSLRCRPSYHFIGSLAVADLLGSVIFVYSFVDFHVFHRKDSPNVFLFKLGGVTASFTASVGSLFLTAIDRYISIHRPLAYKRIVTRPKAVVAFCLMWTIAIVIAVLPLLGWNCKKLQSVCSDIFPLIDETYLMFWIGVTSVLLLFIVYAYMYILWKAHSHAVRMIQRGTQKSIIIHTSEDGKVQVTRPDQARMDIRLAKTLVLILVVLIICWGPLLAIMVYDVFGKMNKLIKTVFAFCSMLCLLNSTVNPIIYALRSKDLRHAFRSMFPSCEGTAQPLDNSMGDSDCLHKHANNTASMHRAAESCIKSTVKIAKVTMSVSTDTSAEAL

SMILES	Ki [1]	Ki [2]
CCCCCCC(C)(C)c1cc(O)c2c(c1)O[C@@](C)(CCCI)[C@@H]1CC[C@@H](CO)C[C@@H]21	2.2 nM	4.3 nM
CCCCCCC(C)(C)c1cc(O)c2c(c1)O[C@@](C)(CCO)[C@@H]1CC[C@@H](CO)C[C@@H]21	2.8 nM	2.3 nM
CCCCCCC(C)(C)c1cc(O)c2c(c1)O[C@@](C)(CCI)[C@@H]1CC[C@@H](CO)C[C@@H]21	40.7 nM	9.7 nM
CCCCCCC(C)(C)c1cc(O)c2c(c1)O[C@@](C)(CC)[C@@H]1CC[C@@H](CO)C[C@@H]21	11.1 nM	21.5 nM
CCCCCCC(C)(C)c1cc(O)c2c(c1)O[C@@](C)(CO)[C@@H]1CC[C@@H](CO)C[C@@H]21	1.9 nM	1.4 nM
CCCCCCC(C)(C)c1cc(O)c2c(c1)O[C@@](C)(CCCO)[C@@H]1CC[C@@H](CO)C[C@@H]21	2.2 nM	3.4 nM
CCCCCCC(C)(C)c1cc(O)c2c(c1)O[C@@](C)(CCC)[C@@H]1CC[C@@H](CO)C[C@@H]21	14.4 nM	38.9 nM
CCCCCCC(C)(C)c1cc(O)c2c(c1)OC(C)(C)[C@@H]1CC[C@@H](CO)C[C@@H]21	2.3 nM	2.3 nM
